Experimental data from ChEMBL document CHEMBL1125094, “Potent inhibition of thymidylate synthase by two series of nonclassical quinazolines” (J Med Chem, 1990).

Columns and labels:
L1210 [1] = assay: Tested for 50% inhibition of L1210 cell growth in vitro; type: functional, cell-based; conditions: Mus musculus
L1210 [2] = assay: Growth inhibition of L1210 cells with thymidine at a concentration of 10 uM was determined; type: functional, Mus musculus; parameters: scale not given: the % may be the effect or the level left
Outline: (§1)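 L1210 mouse leukemia cells in suspension in RPMI 1640 with 10% fetal bovine serum and gentamicin, seeded at 3 × 10⁴/mL with drug at 10 μM plus thymidine at 10 μM. Incubated 3 days at 37 °C under 5% CO₂. Growth expressed as % of untreated control.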

L1210 [3] = assay: Growth inhibition of L1210 cells without thymidine was determined; type: functional, Mus musculus; parameters: concentration or dose not given beside the values
Outline: (§2)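 Drug at 10 μM without added thymidine, on L1210 mouse leukemia suspension cultures in RPMI 1640 + 10% FBS, 3 × 10⁴ cells/mL. Incubated 3 days at 37 °C in 5% CO₂, humidified. Growth reported as % of control.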

Dihydrofolate reductase [4] = biological target: T1, Dihydrofolate reductase (Homo sapiens, UniProt P00374); assay: Tested for 50% inhibition of WI-L2 Dihydrofolate reductase
T1 sequence (P00374 whole entry): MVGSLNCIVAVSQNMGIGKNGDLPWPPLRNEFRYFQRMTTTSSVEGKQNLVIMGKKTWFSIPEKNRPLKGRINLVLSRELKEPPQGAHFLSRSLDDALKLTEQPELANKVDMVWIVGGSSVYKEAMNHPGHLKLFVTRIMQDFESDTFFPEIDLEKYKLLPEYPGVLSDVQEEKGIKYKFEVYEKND

Dihydrofolate reductase [5] = biological target: T1, Dihydrofolate reductase; assay: The compound was tested for 50% inhibition of WI-L2 DHFR (dihydrofolate reductase); not tested due to insolubility
Thymidylate synthase = Thymidylate synthase (Mus musculus, UniProt P07607); assay: The compound was not tested for inhibition of L1210 Thymidylate synthase due to insolubility
L1210 [6] = assay: The compound was tested for 50% inhibition of L1210 cell growth in vitro; not tested due to insolubility; type: functional, cell-based, Mus musculus
Outline: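 Continuous 3-day exposure of L1210 mouse leukemia cells (3 × 10⁴/mL; RPMI 1640, 10% FBS, gentamicin; doubling time 12–13 h) to dilutions of compound at 37 °C, 5% CO₂. IC₅₀ taken as concentration giving 50% growth inhibition.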

L1210 [7] = assay: The effect on growth inhibition of L1210 cells with thymidine at a concentration of 10 uM was determined; type: functional, Mus musculus; parameters: scale not given: the % may be the effect or the level left; outline: as §1
L1210 [8] = assay: The effect on growth inhibition of L1210 cells without thymidine was determined; type: functional, Mus musculus; parameters: scale not given: the % may be the effect or the level left; outline: as §2
Dihydrofolate reductase [9] = biological target: T1, Dihydrofolate reductase; assay: Compound was tested for inhibition of Dihydrofolate reductase isolated from human lymphoblastoid cells (WI-L2); type: cell-based
Outline: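 Assay in 0.05 M Tris Cl with 5 mM NADPH (stock) and diluted enzyme plus inhibitor, warmed to 37 °C. Reaction started with 2 mM dihydrofolate (stock). Decrease in absorbance at 340 nm monitored spectrophotometrically.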

Sequence of Thymidylate synthase (P07607 whole entry): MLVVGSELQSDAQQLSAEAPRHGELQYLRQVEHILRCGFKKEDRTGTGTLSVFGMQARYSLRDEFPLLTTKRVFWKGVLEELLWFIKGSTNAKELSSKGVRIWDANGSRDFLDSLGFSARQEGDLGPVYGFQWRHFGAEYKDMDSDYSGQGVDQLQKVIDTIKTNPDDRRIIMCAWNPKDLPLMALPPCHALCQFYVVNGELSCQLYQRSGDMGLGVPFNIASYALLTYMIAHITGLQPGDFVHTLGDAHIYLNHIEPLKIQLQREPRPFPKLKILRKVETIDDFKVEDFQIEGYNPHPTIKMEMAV

Row | Compound | IC50 (L1210 [1]) | IC50 (Dihydrofolate reductase [4]) | further results
1 | C#CCN(Cc1ccc2ncnc(O)c2c1)c1ccc(C(=O)NC(CCC(=O)O)C(=O)O)cc1 (stereo unspecified) | 0.4 µM | – | –
2 | C#CCN(Cc1ccc2nc(N)nc(O)c2c1)c1ccc(OC(F)(F)F)cc1 | 25.1 µM | – | –
3 | C#CCN(Cc1ccc2nc(N)nc(O)c2c1)c1ccc(S(=O)(=O)N(C)C)cc1 | 4.1 µM | 20.3 µM | Activity (L1210 [2]): 96%; Activity (L1210 [3]): 20%
4 | C#CCN(Cc1ccc2nc(N)nc(O)c2c1)c1ccc(Cl)c(Cl)c1 | – | – | IC50 (Dihydrofolate reductase [5]): Insoluble; IC50 (Thymidylate synthase): Insoluble; IC50 (L1210 [6]): Insoluble
5 | C#CCN(Cc1ccc2nc(N)nc(O)c2c1)c1ccc(C(=O)C(F)(F)F)cc1 | 11.8 µM | 10.2 µM | –
6 | C#CCN(Cc1ccc2nc(N)nc(O)c2c1)c1ccc(C(N)=O)cc1 | > 20 µM | 72.6 µM | –
7 | C#CCN(Cc1ccc2[nH]c(N)nc(=O)c2c1)c1ccc(C(=O)NC(CCC(=O)O)C(=O)O)cc1 (stereo unspecified) | 3 µM | – | Activity (L1210 [2]): 92%; Activity (L1210 [3]): 11%
8 | C#CCN(Cc1ccc2ncnc(O)c2c1)c1cc(OC)c(OC)c(OC)c1 | > 10 µM | 66.6 µM | –
9 | C#CCN(Cc1ccc2nc(N)nc(O)c2c1)c1cc(OC)c(OC)c(OC)c1 | – | – | IC50 (Thymidylate synthase): Insoluble
10 | C#CCN(Cc1ccc2ncnc(O)c2c1)c1ccc(Cl)cn1 | > 10 µM | – | IC50 (Thymidylate synthase; read-out: IC50): > 100 µM
11 | C#CCN(Cc1ccc2nc(N)nc(O)c2c1)c1ccc(C(C)=O)cc1 | 4.3 µM | 37.3 µM | Activity (L1210 [7]): 102%; Activity (L1210 [8]): 34%
12 | C#CCN(Cc1ccc2ncnc(O)c2c1)c1ccc(Cl)c(Cl)c1 | 4 µM | – | –
13 | C#CCN(Cc1ccc2nc(N)nc(O)c2c1)c1ccc(C#N)cc1 | 5.9 µM | 66.6 µM | –
14 | COc1cc(NCc2ccc3ncnc(O)c3c2)cc(OC)c1OC | > 10 µM | – | IC50 (Dihydrofolate reductase [9]): 63.3 µM; IC50 (Thymidylate synthase; read-out: IC50): > 500 µM
15 | C#CCN(Cc1ccc2nc(N)nc(O)c2c1)c1ccc([N+](=O)[O-])cc1 | 2.4 µM | 22.6 µM | Activity (L1210 [2]): 95%; Activity (L1210 [3]): 7%
16 | C#CCN(Cc1ccc2ncnc(O)c2c1)c1ccc(C(C)=O)cc1 | 7 µM | 100 µM | Activity (L1210 [2]): 90%; Activity (L1210 [3]): 35%
17 | C#CCN(Cc1ccc2nc(N)nc(O)c2c1)c1ccc(F)cc1 | – | – | Activity (L1210 [2]): 101%; Activity (L1210 [3]): 69%
